ChEMBL document CHEMBL1143652, “Joys of molecules. 2. Endeavors in chemical biology and medicinal chemistry” (J Med Chem, 2005)
≈ marks a conversion by molar mass, not a printed value.

How the values were obtained:
[1] = biological target: Tubulin beta-4B chain (Homo sapiens) (UniProt P68371); assay: (§1) Tubulin polymerization at a concentration of 100 uM incubated for 90 minutes; format: functional
In short: (§2)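 Tubulin polymerization was read as percent polymerization, with test drug at 100 µM and a 90 min incubation.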

[2] = biological target: Tubulin beta-4B chain (Homo sapiens) (UniProt P68371); assay: as §1; in short: as §2
1A9 [3] = assay: Inhibitory concentration against human ovarian 1A9 tumor cells; format: functional, cell-based
[4] = biological target: T1, Sodium channel alpha subunits; brain (Types I, II, III) (Homo sapiens, UniProt P35498+Q99250+Q9NY46); assay: Inhibitory concentration against synaptosome using [3H]PbTx-3
T1 sequence (Q99250 whole entry, looked up, other chains not shown): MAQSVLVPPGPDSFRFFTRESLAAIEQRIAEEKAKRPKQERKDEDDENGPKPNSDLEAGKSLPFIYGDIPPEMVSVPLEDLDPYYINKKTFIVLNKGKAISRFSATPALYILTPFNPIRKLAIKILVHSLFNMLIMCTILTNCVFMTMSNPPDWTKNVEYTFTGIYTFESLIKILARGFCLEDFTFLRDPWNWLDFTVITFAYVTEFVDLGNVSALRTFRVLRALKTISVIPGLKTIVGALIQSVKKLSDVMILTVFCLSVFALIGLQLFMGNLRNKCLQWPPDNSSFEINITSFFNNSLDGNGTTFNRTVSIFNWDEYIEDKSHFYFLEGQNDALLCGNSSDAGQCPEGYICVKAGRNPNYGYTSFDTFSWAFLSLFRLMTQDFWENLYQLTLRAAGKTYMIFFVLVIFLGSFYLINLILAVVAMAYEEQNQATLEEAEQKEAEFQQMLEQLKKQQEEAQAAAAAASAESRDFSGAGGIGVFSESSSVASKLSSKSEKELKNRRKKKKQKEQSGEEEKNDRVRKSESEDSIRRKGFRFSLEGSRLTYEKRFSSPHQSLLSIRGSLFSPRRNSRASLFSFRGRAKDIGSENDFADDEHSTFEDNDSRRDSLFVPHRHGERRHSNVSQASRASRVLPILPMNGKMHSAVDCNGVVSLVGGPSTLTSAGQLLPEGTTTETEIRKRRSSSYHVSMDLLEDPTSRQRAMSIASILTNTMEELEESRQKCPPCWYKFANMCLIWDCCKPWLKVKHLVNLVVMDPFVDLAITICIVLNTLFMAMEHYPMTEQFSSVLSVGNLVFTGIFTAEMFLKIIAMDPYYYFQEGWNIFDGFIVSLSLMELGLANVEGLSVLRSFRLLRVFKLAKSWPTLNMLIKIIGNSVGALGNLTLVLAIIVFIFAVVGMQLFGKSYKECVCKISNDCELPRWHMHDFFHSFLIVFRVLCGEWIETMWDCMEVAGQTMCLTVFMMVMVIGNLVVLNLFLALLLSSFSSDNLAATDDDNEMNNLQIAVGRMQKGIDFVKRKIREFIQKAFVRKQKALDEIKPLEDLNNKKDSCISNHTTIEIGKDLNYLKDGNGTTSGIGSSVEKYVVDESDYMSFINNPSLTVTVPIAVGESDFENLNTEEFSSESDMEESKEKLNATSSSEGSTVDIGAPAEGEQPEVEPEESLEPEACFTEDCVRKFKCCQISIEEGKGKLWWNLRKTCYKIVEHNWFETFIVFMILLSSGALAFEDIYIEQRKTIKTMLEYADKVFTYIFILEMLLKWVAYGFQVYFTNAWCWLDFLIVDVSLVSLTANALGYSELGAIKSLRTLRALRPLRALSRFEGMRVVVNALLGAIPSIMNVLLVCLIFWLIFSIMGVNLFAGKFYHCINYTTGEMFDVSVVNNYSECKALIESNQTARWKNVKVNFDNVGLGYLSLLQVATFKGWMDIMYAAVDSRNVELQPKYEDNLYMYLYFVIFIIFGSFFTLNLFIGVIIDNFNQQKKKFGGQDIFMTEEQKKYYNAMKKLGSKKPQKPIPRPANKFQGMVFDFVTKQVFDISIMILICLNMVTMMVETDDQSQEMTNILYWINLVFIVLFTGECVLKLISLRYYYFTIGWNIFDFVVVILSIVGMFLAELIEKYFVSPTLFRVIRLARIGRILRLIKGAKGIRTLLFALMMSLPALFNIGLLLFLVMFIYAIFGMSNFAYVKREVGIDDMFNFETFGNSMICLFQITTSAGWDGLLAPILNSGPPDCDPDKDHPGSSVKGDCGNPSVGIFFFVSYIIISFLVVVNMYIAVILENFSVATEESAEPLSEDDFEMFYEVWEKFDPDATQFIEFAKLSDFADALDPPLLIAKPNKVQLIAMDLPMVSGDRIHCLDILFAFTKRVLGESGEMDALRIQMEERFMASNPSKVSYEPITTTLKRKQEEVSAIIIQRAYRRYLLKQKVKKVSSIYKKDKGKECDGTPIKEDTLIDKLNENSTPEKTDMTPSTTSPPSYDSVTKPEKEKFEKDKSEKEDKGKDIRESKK
T1 sequence (Q9NY46 whole entry, looked up, other chains not shown): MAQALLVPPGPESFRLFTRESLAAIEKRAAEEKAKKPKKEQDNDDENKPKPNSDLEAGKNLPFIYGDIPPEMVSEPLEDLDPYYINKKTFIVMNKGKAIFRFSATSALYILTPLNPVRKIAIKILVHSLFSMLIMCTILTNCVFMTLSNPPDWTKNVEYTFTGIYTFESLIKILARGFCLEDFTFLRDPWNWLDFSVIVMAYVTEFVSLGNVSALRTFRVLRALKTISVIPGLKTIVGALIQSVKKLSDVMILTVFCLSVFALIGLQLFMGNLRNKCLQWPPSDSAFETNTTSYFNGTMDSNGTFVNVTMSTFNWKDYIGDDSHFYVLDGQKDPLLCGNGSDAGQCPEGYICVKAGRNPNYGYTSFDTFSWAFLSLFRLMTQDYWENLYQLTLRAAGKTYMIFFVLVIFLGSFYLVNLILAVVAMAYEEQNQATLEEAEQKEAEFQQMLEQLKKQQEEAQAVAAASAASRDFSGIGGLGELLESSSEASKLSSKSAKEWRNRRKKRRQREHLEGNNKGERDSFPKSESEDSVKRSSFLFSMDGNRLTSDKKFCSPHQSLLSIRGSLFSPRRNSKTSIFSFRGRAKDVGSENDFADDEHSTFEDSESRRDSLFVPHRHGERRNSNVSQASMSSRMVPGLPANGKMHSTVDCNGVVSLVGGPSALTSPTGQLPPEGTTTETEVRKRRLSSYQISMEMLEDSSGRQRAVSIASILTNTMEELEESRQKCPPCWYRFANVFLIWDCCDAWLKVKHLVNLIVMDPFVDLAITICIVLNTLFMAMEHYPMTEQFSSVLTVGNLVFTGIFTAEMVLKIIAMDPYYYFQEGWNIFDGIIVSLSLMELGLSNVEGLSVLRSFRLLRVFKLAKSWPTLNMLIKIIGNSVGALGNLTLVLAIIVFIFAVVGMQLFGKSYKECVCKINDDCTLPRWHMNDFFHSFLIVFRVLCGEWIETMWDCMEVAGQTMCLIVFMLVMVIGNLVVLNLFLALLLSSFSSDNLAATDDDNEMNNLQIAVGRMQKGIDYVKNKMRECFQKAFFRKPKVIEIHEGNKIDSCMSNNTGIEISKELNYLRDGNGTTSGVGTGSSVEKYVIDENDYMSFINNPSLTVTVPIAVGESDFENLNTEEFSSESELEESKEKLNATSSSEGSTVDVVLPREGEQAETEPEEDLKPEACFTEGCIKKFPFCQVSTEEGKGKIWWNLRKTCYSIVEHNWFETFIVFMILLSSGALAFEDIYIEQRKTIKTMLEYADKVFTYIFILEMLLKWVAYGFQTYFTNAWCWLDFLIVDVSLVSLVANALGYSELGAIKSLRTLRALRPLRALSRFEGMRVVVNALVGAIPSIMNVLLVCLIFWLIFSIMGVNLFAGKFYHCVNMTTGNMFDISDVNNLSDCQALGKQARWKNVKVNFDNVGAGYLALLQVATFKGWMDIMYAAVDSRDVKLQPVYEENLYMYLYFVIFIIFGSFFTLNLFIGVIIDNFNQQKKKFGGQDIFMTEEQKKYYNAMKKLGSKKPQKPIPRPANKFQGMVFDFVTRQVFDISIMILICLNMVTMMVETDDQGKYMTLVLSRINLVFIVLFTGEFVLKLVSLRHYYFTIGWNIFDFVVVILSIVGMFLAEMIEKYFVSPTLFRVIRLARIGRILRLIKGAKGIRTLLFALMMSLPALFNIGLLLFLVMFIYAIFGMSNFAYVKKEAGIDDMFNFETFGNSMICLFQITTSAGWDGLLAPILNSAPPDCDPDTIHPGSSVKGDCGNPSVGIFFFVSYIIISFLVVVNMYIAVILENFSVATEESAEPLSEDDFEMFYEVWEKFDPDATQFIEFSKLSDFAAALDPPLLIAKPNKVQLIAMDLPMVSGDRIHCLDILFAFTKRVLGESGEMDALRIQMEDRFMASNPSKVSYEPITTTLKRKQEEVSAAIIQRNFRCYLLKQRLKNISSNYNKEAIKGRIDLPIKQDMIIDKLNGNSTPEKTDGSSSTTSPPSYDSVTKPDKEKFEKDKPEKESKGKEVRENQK

[5] = biological target: T1, Sodium channel alpha subunits; brain (Types I, II, III); assay: Inhibitory concentration against synaptosomes using [3H]PbTx-3; format: subcellular
[6] = biological target: T1, Sodium channel alpha subunits; brain (Types I, II, III)
MCF7 [7] = assay: Inhibitory concentration against MCF-7 human breast carcinoma cell line; Inactive upto 1 uM; format: functional, cell-based
PC-3 [8] = assay: Inhibitory concentration against PC-3 human prostate carcinoma cell line; Inactive upto 1 uM; format: functional, cell-based
1A9/ptx-10 [9] = assay: Inhibitory concentration against 1A9/PTX10 cell line; Inactive upto 1 uM; format: functional, cell-based, Homo sapiens
A2780 [10] = assay: Inhibitory concentration against A2780/AD10 cell line; Inactive upto 1 uM; format: functional, cell-based, Homo sapiens
A549 [11] = assay: Inhibitory concentration against A549 human lung carcinoma cell line; Inactive upto 1 uM; format: functional, cell-based
1A9 [12] = assay: Inhibitory concentration against 1A9 human ovarian carcinoma cell line; Inactive upto 1 uM; format: functional, cell-based
[13] = biological target: T2, Integrin alpha-IIb/beta-3 (Homo sapiens, UniProt P05106+P08514); assay: Inhibitory concentration against integrin alpha-2b beta3; format: protein-complex assay
[14] = biological target: T2, Integrin alpha-IIb/beta-3; assay: Inhibitory concentration against alpha IIb beta-3 receptor; format: protein-complex assay
MOLT-4 [15] = assay: Inhibitory concentration against MOLT-4 human T-cells; format: functional, cell-based
MOLT-4 [16] = assay: Inhibitory concentration against MOLT-4 human T-cells; 10e-12; format: functional, cell-based
MOLT-4 [17] = assay: Inhibitory concentration against MOLT-4 human T-cells; 10e-11; format: functional, cell-based
Gallus gallus = assay: In vivo inhibition of angiogenesis in the chick chorioallantoic membrane (CAM) assay; format: functional
[18] = biological target: T3, Peroxisome proliferator-activated receptor delta (Homo sapiens, UniProt Q03181); assay: Effective concentration towards PPAR delta
[19] = biological target: T3, Peroxisome proliferator-activated receptor delta; assay: Effective concentration against PPAR delta receptor
P388 [20] = assay: Cytotoxicity against P-388 cancer cell line; format: functional, Homo sapiens; settings: Mus musculus, read-out: ED50 (the source's name)
P388 [21] = assay: Cytotoxicity against leukemia P-388 tumor cells; format: functional; settings: Mus musculus, read-out: ED50 (the source's name)
PC-3 [22] = assay: Inhibitory concentration against PC-3 human prostate carcinoma cell line; Range is 10-15 nM; format: functional, cell-based
MCF7 [23] = assay: Inhibitory concentration against MCF-7 human breast carcinoma cell line; Range is 10-15 nM; format: functional, cell-based
A2780 [24] = assay: Inhibitory concentration against A2780/AD10 cell line; Range is 10-15 nM; format: functional, cell-based; settings: Homo sapiens
1A9/ptx-10 [25] = assay: Inhibitory concentration against 1A9/PTX10 cell line; Range is 10-15 nM; format: functional, cell-based; settings: Homo sapiens
A549 [26] = assay: Inhibitory concentration against A549 human lung carcinoma cell line; Range is 10-15 nM; format: functional, cell-based
1A9 [27] = assay: Inhibitory concentration against 1A9 human ovarian carcinoma cell line; Range is 10-15 nM; format: functional, cell-based
[28] = Inhibitory concentration against LN229 cell proliferation; format: functional, cell-based; settings: Homo sapiens, LN-229
Bile acid receptor [29] = biological target: T4, Bile acid receptor (Homo sapiens, UniProt Q96RI1); assay: Effective concentration against farnesoid X receptor (FXR); range is 5-10 uM
T4 sequence (Q96RI1 whole entry): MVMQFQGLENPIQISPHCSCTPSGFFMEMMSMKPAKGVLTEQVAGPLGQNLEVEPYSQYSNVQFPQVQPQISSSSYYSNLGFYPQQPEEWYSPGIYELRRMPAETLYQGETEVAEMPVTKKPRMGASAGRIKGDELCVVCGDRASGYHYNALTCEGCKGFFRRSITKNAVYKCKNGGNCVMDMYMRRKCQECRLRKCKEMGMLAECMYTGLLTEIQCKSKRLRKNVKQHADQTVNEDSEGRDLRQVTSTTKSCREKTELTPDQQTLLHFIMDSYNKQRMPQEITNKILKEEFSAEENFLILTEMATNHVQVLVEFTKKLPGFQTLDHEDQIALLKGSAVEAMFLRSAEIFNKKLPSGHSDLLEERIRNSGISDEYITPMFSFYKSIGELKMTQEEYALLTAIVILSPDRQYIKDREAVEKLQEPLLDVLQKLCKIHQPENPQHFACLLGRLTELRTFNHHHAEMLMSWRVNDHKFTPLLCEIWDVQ

Bile acid receptor [30] = biological target: T4, Bile acid receptor; assay: Effective concentration towards farnesoid X receptor (FXR); Range is 5-10 uM
OVCAR-3 [31] = assay: Cytotoxicity by measuring inhibitory concentration against ovcar-3 tumor cell line; Inactive; format: functional, cell-based, Homo sapiens
A549 [32] = assay: Inhibitory concentration against A549 human lung carcinoma cell line; Range is 2-5 nM; format: functional, cell-based
1A9/ptx-10 [33] = assay: Inhibitory concentration against 1A9/PTX10 cell line; Range is 2-5 nM; format: functional, cell-based; settings: Homo sapiens
A2780 [34] = assay: Inhibitory concentration against A2780/AD10 cell line; Range is 2-5 nM; format: functional, cell-based; settings: Homo sapiens
1A9 [35] = assay: Inhibitory concentration against 1A9 human ovarian carcinoma cell line; Range is 2-5 nM; format: functional, cell-based
MCF7 [36] = assay: Inhibitory concentration against MCF-7 human breast carcinoma cell line; Range is 2-5 nM; format: functional, cell-based
PC-3 [37] = assay: Inhibitory concentration against PC-3 human prostate carcinoma cell line; Range is 2-5 nM; format: functional, cell-based
[38] = biological target: Peptidyl-prolyl cis-trans isomerase FKBP1A (Homo sapiens, UniProt P62942); assay: Inhibitory concentration against binding to FKBP12
Chain of Peptidyl-prolyl cis-trans isomerase FKBP1A (P62942 whole entry): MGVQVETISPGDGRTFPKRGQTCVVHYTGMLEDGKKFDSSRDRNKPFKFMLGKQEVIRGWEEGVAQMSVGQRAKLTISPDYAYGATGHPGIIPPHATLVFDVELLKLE

OVCAR-3 [39] = assay: Cytotoxicity by measuring inhibitory concentration against ovcar-3 tumor cell line; format: functional, cell-based, Homo sapiens; settings: Homo sapiens, OVCAR-3
OVCAR-3 [40] = assay: Cytotoxicity by measuring inhibitory concentration against ovcar-3 tumor cell line; 10e-10; format: functional, cell-based; settings: Homo sapiens
[41] = biological target: Polyunsaturated fatty acid 5-lipoxygenase (Homo sapiens, UniProt P09917); assay: Effective concentration required to inhibit 5-lipoxygenase by 50%

Chain of Tubulin beta-4B chain (Homo sapiens) (P68371 whole entry): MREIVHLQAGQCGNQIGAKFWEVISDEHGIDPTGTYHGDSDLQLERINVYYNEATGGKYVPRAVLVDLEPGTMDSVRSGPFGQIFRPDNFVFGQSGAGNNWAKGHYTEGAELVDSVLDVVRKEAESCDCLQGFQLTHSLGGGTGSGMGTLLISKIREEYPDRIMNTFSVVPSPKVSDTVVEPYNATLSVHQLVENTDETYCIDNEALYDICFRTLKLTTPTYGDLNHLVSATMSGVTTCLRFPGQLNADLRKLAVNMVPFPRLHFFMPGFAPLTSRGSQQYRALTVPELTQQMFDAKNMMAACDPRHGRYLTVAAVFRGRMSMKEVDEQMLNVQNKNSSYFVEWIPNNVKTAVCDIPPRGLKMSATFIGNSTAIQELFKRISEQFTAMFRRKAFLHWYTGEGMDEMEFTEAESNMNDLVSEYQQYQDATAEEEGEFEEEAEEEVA

CO[C@]12C=C[C@](C)(O1)[C@@H](OC(=O)/C=C/c1cn(C)cn1)C[C@H]1C(C)=CC[C@H](C(C)C)[C@H]1/C=C\2COC1OCC(O)C(O)C1OC(C)=O (some centres undefined)
TP [1]: 54%
TP [2]: 54%
IC50 (1A9 [3]): 40 nM

C=C(C=O)C[C@@H]1C[C@H](O)[C@]2(C)O[C@@H]3C[C@@H]4O[C@@H]5C[C@]6(C)O[C@]7(C)C(C)=CC(=O)O[C@H]7C[C@H]6O[C@@]5(C)C/C=C\[C@H]4O[C@H]3C[C@H]2O1 [TRUNCATED BREVETOXIN B]
IC50 [4]: > 10000 nM
IC50 [5]: > 10000 nM
Binding [6]: 18 nM

CC(C)[C@@H]1NC(=O)[C@@H](NC(=O)OCc2ccccc2)Cc2ccc3c(c2)[C@]2(C4=C(C=O)N=C1O4)c1cccc(Br)c1N[C@@H]2O3
IC50 (MCF7 [7]): Inactive
IC50 (PC-3 [8]): Inactive
IC50 (1A9/ptx-10 [9]): Inactive
IC50 (A2780 [10]): Inactive
IC50 (A549 [11]): Inactive
IC50 (1A9 [12]): Inactive

N=C(N)N1CCN(c2ccc(C(=O)NC[C@H](NS(=O)(=O)c3c(O)ccc4ccccc34)C(=O)O)cc2[N+](=O)[O-])CC1
IC50 [13]: 14 nM
IC50 [14]: 14 nM

COC(=O)N/C(C)=C1/C(=C/CSSSC)[C@@](O)(CC=O)C#C/C=C\C#C[C@@H]1O
IC50 (MOLT-4 [15]): 0.0012 nM
IC50 (MOLT-4 [16]): 0.0012 nM

COC(=O)N/C(C)=C1/C(=C/COC(=O)c2ccc([N+](=O)[O-])cc2)[C@@](O)(CC=O)C#C/C=C\C#C[C@@H]1O
IC50 (MOLT-4 [15]): 0.044 nM
IC50 (MOLT-4 [17]): 0.044 nM

N=C(N)NCCOc1ccc(C(=O)NC[C@H](NS(=O)(=O)c2ccccc2)C(=O)O)cc1[N+](=O)[O-]
Dose (Gallus gallus): 30 ug/embryo

CC(C)N(Cc1cccc2c1OC(C)(C)C=C2)C(=O)c1ccc(-c2ccccc2)cc1
EC50 [18]: 1000 nM
EC50 [19]: 1 nM

CC(C)=CC[C@@H]1C(=O)C2=C(OC(C)(C)C=C2)C(=O)[C@@]12OC(=O)C1=C[C@]3(O)C[C@H]4C(C)(C)OC(CC=C(C)C)(C3=O)[C@]14O2 [LATERIFLORONE]
EC50 (P388 [20]): 5.4 µg/mL (≈ 9.33 µM)
EC50 (P388 [21]): 5.4 µg/mL (≈ 9.33 µM)

CC(C)[C@@H]1NC(=O)[C@@H](NC(=O)[C@H](O)C(C)C)Cc2ccc3c(c2)[C@]24C5=C(N=C1O5)c1nc(Cl)c(o1)-c1c(Cl)[nH]c5cccc(c15)-c1cccc2c1N[C@@H]4O3
IC50 (PC-3 [22]): 15 nM
IC50 (MCF7 [23]): 15 nM
IC50 (A2780 [24]): 15 nM
IC50 (1A9/ptx-10 [25]): 15 nM
IC50 (A549 [26]): 15 nM
IC50 (1A9 [27]): 15 nM

COc1c(C(C)n2cnc3ncccc32)ccc2c1C=CC(C)(C)O2 (centres undefined)
IC50 [28]: 26000 nM

CCNC1COC(OC2C(O[C@H]3C#C/C=C\C#C[C@@](C)(O)C(=C/CSC(C)=O)/C3=C(\NC(=O)OC)C(C)=O)OC(C)C(NOC3CC(O)C(SC(=O)c4c(C)c(I)c(OC5OC(C)C(O)C(OC)C5O)c(OC)c4OC)C(C)O3)C2O)CC1OC (some centres undefined)
IC50 (MOLT-4 [15]): < 0.01 nM
IC50 (MOLT-4 [16]): < 0.001 nM

COc1c(CN(C(=O)C2CC2)c2ccccc2)ccc2c1OC(C)(C)C=C2
EC50 (Bile acid receptor [29]): 10000 nM
EC50 (Bile acid receptor [30]): 10000 nM

CC(=O)O[C@@H]1C2=C(C)[C@H](OC(=O)[C@H](O)[C@@H](NC(=O)c3ccccc3)c3ccccc3)C[C@@](O)([C@@H](OC(=O)c3ccccc3)c3ccccc3[C@H]1OC(C)=O)C2(C)C
IC50 (OVCAR-3 [31]): Not Active

CC(C)[C@H](O)C(=O)N[C@H]1Cc2ccc(O)c(c2)[C@]2(C(=O)Nc3ccccc32)C2=C(CO)N=C(O2)[C@H](C(C)C)NC1=O
IC50 (MCF7 [7]): Inactive
IC50 (PC-3 [8]): Inactive
IC50 (1A9/ptx-10 [9]): Inactive
IC50 (A2780 [10]): Inactive
IC50 (A549 [11]): Inactive
IC50 (1A9 [12]): Inactive

[H][C@]12Nc3c4cccc3[C@]13C1=C(N=C(O1)[C@H](C(C)C)NC(=O)[C@@H](NC(=O)[C@@H](O)C(C)C)Cc1ccc(c3c1)O2)c1nc(Cl)c(o1)-c1c(Cl)[nH]c2cccc-4c12 [DIAZONAMIDE A]
IC50 (A549 [32]): 5 nM
IC50 (1A9/ptx-10 [33]): 5 nM
IC50 (A2780 [34]): 5 nM
IC50 (1A9 [35]): 5 nM
IC50 (MCF7 [36]): 5 nM
IC50 (PC-3 [37]): 5 nM

CO[C@H]1C[C@@H]2CC[C@@H](C)[C@@](O)(O2)C(=O)C(=O)N2CCCC[C@H]2C(=O)N[C@H](CCc2ccccc2)C(=O)NCC(=O)N(C)CC(=O)O[C@H]1C
IC50 [38]: 9.6 nM

C=C(C=O)C[C@@H]1C[C@H](O)[C@]2(C)O[C@@H]3C[C@@H]4O[C@@H]5C[C@]6(C)O[C@]7(C)CC[C@@H]8O[C@@H]9C[C@]%10(C)O[C@@H]%11C(C)=CC(=O)O[C@H]%11C[C@H]%10O[C@H]9C[C@@H](C)[C@H]8O[C@H]7C[C@H]6O[C@@]5(C)C/C=C\[C@H]4O[C@H]3C[C@H]2O1 [BREVETOXIN B]
IC50 [4]: 15.02 nM
IC50 [5]: 15.02 nM
Binding [6]: 18 nM

CC(=O)OC1C(=O)[C@@]2(C)[C@H]([C@H](OC(=O)c3ccsc3)[C@]3(O)C[C@H](OC(=O)[C@H](O)[C@@H](NC(=O)c4ccccc4)c4ccccc4)C(C)=C1C3(C)C)[C@]1(OC(C)=O)CO[C@@H]1C[C@@H]2O (some centres undefined)
IC50 (OVCAR-3 [39]): 0.671 nM
IC50 (OVCAR-3 [40]): 0.67 nM

O=C(O)CCC[C@H](O)\C=C/C=C/C=C/[C@H](O)C/C=C\CCCCC(F)(F)F
EC50 [41]: 3 nM
